NR2E3 ag-1 – NR2E3 agonists in two-hybrid cells, primary screen, cell-based, luminescence, CHO-S, Gal4-NCOR/VP16-NR2E3; Photoreceptor-specific nuclear receptor (Homo sapiens), Q9Y5X4; luciferase; inhibition of corepressor binding, % at 3.98 µM; actives 0.35% (n = 360,000); AID 602229, 2012;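 active means inhibition above the mean of all tested compounds plus 3 SD, cut at about 70% in these data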;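 further: 0% = DMSO with NR2E3 transfected cells and 100% = cells lacking NR2E3 construct; higher means lower luciferase signal from less NR2E3 corepressor binding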
Target sequence (Q9Y5X4 whole entry, looked up, the tested form may be a part): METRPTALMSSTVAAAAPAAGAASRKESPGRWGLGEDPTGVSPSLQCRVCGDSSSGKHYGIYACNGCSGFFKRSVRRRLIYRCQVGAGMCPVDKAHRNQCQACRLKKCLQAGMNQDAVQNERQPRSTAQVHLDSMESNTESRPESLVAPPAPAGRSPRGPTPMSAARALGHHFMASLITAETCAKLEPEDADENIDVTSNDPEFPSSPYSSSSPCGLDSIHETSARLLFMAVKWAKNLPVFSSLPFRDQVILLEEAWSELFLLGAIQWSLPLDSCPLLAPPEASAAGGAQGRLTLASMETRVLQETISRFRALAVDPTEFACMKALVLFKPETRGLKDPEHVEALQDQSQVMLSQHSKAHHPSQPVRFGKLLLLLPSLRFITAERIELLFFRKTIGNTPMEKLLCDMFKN
GalR3 antagonist – GalR3 antagonists in HEK293 cells, primary screen, cell-based, fluorescence readout; actives 0.44% (n = 360,000); HEK293 GalR3-CNG cAMP membrane potential fluorescence; galR3 body fused to GalR1 C-terminus; AID 651719, 2012; Galanin receptor type 3 (Homo sapiens), O60755; inhibition, % at 3 µM;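 active means inhibition above the screen-wide average plus 3 SD, cut at about 13% in these data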;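 further: forskolin and galanin both at EC90 stimulate the cells; cAMP rise reported by CNG channel membrane potential dye signal; 0% = forskolin plus galanin with DMSO and 100% = forskolin alone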
Env fusion inh – inhibitors of HIV-1 Env-driven cell-cell fusion, primary screen, HeLa-JRFL effector, CEM21 target cells, luciferase; inhibition, % at 12.3 µM; actives 1.1% (n = 360,000); AID 651610, 2012;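 active means mean replicate inhibition score of at least 50 and every replicate individually at or above 50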;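 further: 0% = plate neutral controls and 100% = maraviroc near 300 nM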
NR2E3 ag-2 – inhibitors of NR2E3-RetCOR corepressor binding, primary screen, NR2E3 agonist project, biochemical, TR-FRET, GST-NR2E3, biotin-RetCOR; 1536-well; inhibition of corepressor binding, % at 4.78 µM; actives 0.12% (n = 320,000);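 active means percent inhibition above the cutoff of mean plus 3 SD of all tested compounds, set per screening campaign, cut at about 20% in these data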;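 further: 0% = DMSO wells and 100% = biotin wells as full block of FRET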
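Material – GST-tagged NR2E3 plus biotinylated RetCOR corepressor · Quantity – NR2E3 fusion 1.35 nM · Times – 5 h incubation at 4 °C · Medium – pH 7.5 Tris-based buffer · Technique – TR-FRET, Eu(K)-anti-GST donor, streptavidin-D2 acceptor, ex 340, em 617/671 nm · Benchmarks – high control biotin, low control 0.6% DMSO · Format – 1536-well plates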
FXN GAA850 act – FXN promoter activators, primary screen, cell-based, luciferase luminescence, HEK293 lucGAA850; HEK293 lucGAA850 FXN promoter luciferase reporter, 24 h; percent of 10 µM SAHA response; activation, % at 6 µM; actives 0.56% (n = 360,000); AID 540364, 2011;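 active means activation above the average of all compounds screened plus 3 SD, cutoff fixed separately per campaign, cut at about 7.5% in these data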;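 further: 0% = DMSO wells and 100% = 10 µM SAHA wells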
V-ATPase pH – regulators of yeast V-ATPase proton pumping, primary screen, pHLuorin cytosolic pH fluorescence. S. cerevisiae. response, % at 10 µM. actives 0.37% (n = 350,000). AID 504577, 2011; in the data active means response mostly above about 7.3%, no sharp cut-off; inactive means mostly below about 5.4%; further: actives read high
NR2E3 ag confirm – NR2E3 agonist confirmation in cells, cell-based, luminescence, CHO-S two-hybrid; shares compounds with NR2E3 ag-1; CHO-S mammalian two-hybrid NR2E3-NCOR, luciferase luminescence; inhibition, % at 3.98 µM; actives 51% (n = 2,300); AID 624378, 2012;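 active means average inhibition above a cutoff equal to the mean inhibition of all tested compounds plus one SD, cut at about 70% in these data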;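 further: 0% = DMSO in NR2E3 cells and 100% = DMSO in cells lacking NR2E3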
VP16 counter – GAL4-VP16 reporter modulators, confirmation, counter-screen for NR2E3 agonist project, cell-based, luminescence, CHO-S, high throughput | shares compounds with NR2E3 ag-1 | CHO-S GAL4-VP16 luciferase reporter | inhibition, % at 3.98 µM | actives 29% (n = 2,300) | AID 624379, 2012;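 active means mean inhibition above a cutoff equal to the average over all tested compounds plus one standard deviation, cut at about 70% in these data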;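 further: luciferase from a UAS reporter driven by GAL4-VP16 transactivation; 0% = DMSO with VP16-transfected cells and 100% = DMSO with cells lacking VP16; higher means less reporter light so more repression of VP16 activity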
The depositor's hits bear a star; · = no result given; [ ] = another dose, or the depositor's remark. A selection: hits, their analogues and other compounds. The true share with any hit is near 2.2%.

SMILES	NR2E3 ag-1	GalR3 antagonist	Env fusion inh	NR2E3 ag-2	FXN GAA850 act	V-ATPase pH	NR2E3 ag confirm	VP16 counter
CC(=O)Oc1c(I)cc(I)cc1C(=O)Nc1ccc(Cl)cc1	106*	-5	5	2	-1	3	99*	87*
COc1ccc(S(=O)(=O)N(C)C[C@H]2Oc3ccc(NC(=O)Nc4c(C)noc4C)cc3CC(=O)N([C@H](C)CO)C[C@H]2C)cc1	·	·	-9[16.7 µM]	·	·	·	·	·
Cn1nnnc1Sc1ncnc2scc(-c3cccc(Br)c3)c12	51	-2	-106	·	-10	3	26	46
Cc1ccc(Nc2nc(NCc3ccccc3)nc3ccsc23)c(C)c1	57	-11	3	·	-2	·	42	50
CC(C)COC(=O)N(C)C[C@@H]1OCc2ccccc2-c2c(n(C)c3ccccc23)C(=O)N([C@@H](C)CO)C[C@H]1C	·	·	23[16.7 µM]	·	·	·	·	·
CCCNC(=O)C[C@@H]1C[C@H]2c3cc(NC(=O)NC4CCCC4)ccc3O[C@H]2[C@@H](CO)O1	·	·	-4[16.7 µM]	·	·	·	·	·
CCC(=O)Nc1c(C#N)c2nc3ccccc3nc2n1-c1ccc(C)cc1	-25	-7	17	·	1	-5	·	·
C/C(=N\NC(=S)NC1CCCCC1)c1cccc(Br)c1	10	-3	6	3	1	2	·	·
CC(Sc1nc2ccccc2c(=O)n1C)C(=O)N(C)C1CCCCC1 (stereo not drawn)	95*	-6	62*	1	-1	1	92*	76*
COc1cnc(-c2ccccn2)nc1Sc1ccccc1Cl	91*	-10	-41	-5	0	2	90*	25
CC(C)c1cc2c(c(O)c1O)[C@@]13CCCC(C)(C)C1CC2OC3=O (stereo partly drawn)	85*	-1	·	2	2	-1	92*	-5
Cc1c(C(=O)Nc2ccc(OC(F)(F)F)cc2)sc2nc3n(c(=O)c12)CCC3	77*	-4	·	1	1	-5	88*	67
Cn1ccnc1C(=O)c1cc(SCC(=O)NC2CC2)nc2ccccc12	-26	-4	-11	0	-1	-1	·	·
N=C1SCC(=O)N1c1ncc(Cc2ccc(F)cc2)s1	97*	1	4	-2	2	2	57	22
Cc1cc(/C=c2/sc3nc4ccccc4n3c2=O)c(C)n1-c1ccccn1	80*	-6	5	0	-16	7	84*	75*
CCN(CC(=O)NCc1ccc(Cl)cc1)C(=O)c1ccc2cc(OC)ccc2c1	51	-10	10	8	0	3	28	61
O=C(C[C@@H]1CC[C@H]2[C@@H](COC[C@@H](O)CN2Cc2cccc(-c3ccncc3)c2)O1)N1CCOCC1	·	·	9[16.7 µM]	·	·	·	·	·
CC(C)NC(=O)N(C)C[C@@H]1Oc2ccc(NS(=O)(=O)c3cn(C)cn3)cc2CC(=O)N([C@@H](C)CO)C[C@@H]1C	·	·	-11[16.7 µM]	·	·	·	·	·
C[C@@H]1CN([C@@H](C)CO)C(=O)c2ccccc2-c2ccccc2CO[C@@H]1CN(C)C(=O)Nc1ccccc1C(F)(F)F	·	·	-8[16.7 µM]	·	·	·	·	·
COCCCN1C(=O)[C@@]2(Cc3ccccc31)c1ccccc1C(=O)N(C1CCCCC1)[C@H]2c1ccc(CO)cc1	·	·	11[16.7 µM]	·	·	·	·	·
O=C(C1=C(O)C(=O)N(CCN2CCOCC2)C1c1ccc(Br)cc1)c1cc2ccccc2o1 (stereo not drawn)	13	-1	13	18	1	-1	·	·

Source: PubChem BioAssay (several laboratories)
